According to ChEMBL document CHEMBL4190262, “Tuning of β-glucosidase and α-galactosidase inhibition by generation and in situ screening of a library of pyrrolidine-triazole hybrid molecules” (Eur J Med Chem, 2017):
Calls of active or inactive are those of the source. No cut-off for these calls is given here.

Legend:
[1] = Inhibition of almond beta-glucosidase using p-nitrophenyl glycopyranoside preincubated for 5 mins followed by substrate addition measured after 20 mins by visible absorption spectroscopic method; set-up: species or system Prunus dulcis
Summary of the method: (§1)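 IC50 determined only for compounds giving ≥80% inhibition at 1 mM, read from plots of % inhibition versus inhibitor concentration. p-Nitrophenyl glycopyranoside substrate (10 mM solution) at the enzyme's optimal pH, with 0.01–0.5 units/mL enzyme. 5 min rt preincubation with enzyme, then 20 min at 37 °C. Borate stop (pH 9.8), absorbance at 405 nm. Duplicates averaged.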

Saccharomyces cerevisiae = experiment: Inhibition of yeast alpha glucosidase at 1 mM using p-nitrophenyl glycopyranoside preincubated for 5 mins followed by substrate addition measured after 20 mins by visible absorption spectroscopic method relative to control
Summary of the method: (§2)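 Test compound at 1 mM in well. Mix: 0.01–0.5 units/mL enzyme plus 10 mM p-nitrophenyl glycopyranoside (aqueous solution), buffered to the enzyme's optimal pH. Enzyme and inhibitor preincubated 5 min at rt. Substrate then added and incubated 20 min at 37 °C. Stopped with sodium borate (pH 9.8). p-Nitrophenolate read at 405 nm. Duplicates averaged.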

[2] = molecular target: Beta-galactosidase (Escherichia coli) (UniProt Q8VNN2); experiment: Inhibition of Escherichia coli beta-galactosidase at 1 mM using p-nitrophenyl glycopyranoside preincubated for 5 mins followed by substrate addition measured after 20 mins by visible absorption spectroscopic method relative to control; summary of the method: as §2
[3] = molecular target: T1, Alpha-mannosidase (Canavalia ensiformis) (UniProt C0HJB3); experiment: Inhibition of jack bean alpha-mannosidase at 1 mM using p-nitrophenyl glycopyranoside preincubated for 5 mins followed by substrate addition measured after 20 mins by visible absorption spectroscopic method relative to control; summary of the method: as §2
T1 sequence (whole entry): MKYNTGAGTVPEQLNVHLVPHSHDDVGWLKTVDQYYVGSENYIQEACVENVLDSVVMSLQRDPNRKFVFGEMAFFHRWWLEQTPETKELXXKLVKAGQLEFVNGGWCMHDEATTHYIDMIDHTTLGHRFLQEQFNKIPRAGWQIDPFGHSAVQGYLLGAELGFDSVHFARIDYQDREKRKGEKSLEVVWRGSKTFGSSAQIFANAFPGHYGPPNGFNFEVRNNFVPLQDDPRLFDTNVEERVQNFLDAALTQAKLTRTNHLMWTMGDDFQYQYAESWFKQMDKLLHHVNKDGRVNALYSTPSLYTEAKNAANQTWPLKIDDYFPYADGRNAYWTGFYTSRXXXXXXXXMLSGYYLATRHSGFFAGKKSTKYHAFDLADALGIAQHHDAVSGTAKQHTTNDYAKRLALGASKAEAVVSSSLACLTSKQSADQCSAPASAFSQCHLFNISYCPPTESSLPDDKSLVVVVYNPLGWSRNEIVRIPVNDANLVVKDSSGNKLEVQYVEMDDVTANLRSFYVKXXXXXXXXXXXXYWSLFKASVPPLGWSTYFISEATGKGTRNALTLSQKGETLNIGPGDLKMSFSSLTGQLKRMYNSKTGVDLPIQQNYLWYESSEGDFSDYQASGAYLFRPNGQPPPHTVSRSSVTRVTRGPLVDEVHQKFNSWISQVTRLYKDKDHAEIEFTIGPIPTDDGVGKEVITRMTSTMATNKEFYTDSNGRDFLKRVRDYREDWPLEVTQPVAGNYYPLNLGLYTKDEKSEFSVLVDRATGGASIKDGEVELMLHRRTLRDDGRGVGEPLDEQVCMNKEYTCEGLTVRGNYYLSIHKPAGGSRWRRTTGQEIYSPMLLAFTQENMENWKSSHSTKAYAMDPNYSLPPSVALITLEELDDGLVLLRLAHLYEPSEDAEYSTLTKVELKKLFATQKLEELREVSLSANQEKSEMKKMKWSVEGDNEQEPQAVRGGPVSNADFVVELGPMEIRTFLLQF

Cornu aspersum = experiment: Inhibition of snail beta-mannosidase at 1 mM using p-nitrophenyl glycopyranoside preincubated for 5 mins followed by substrate addition measured after 20 mins by visible absorption spectroscopic method relative to control; summary of the method: as §2
Alpha-galactosidase = Alpha-galactosidase (Coffea arabica, UniProt Q42656); experiment: Inhibition of coffee beans alpha-galactosidase using p-nitrophenyl glycopyranoside preincubated for 5 mins followed by substrate addition measured after 20 mins by visible absorption spectroscopic method; summary of the method: as §1
[4] = molecular target: Alpha-galactosidase (Coffea arabica) (UniProt Q42656); experiment: Inhibition of coffee beans alpha-galactosidase at 1 mM using p-nitrophenyl glycopyranoside preincubated for 5 mins followed by substrate addition measured after 20 mins by visible absorption spectroscopic method relative to control; summary of the method: as §2
Aspergillus niger = experiment: Inhibition of Aspergillus niger amyloglucosidase at 1 mM using p-nitrophenyl glycopyranoside preincubated for 5 mins followed by substrate addition measured after 20 mins by visible absorption spectroscopic method relative to control; summary of the method: as §2
Bos taurus = species on record: Bos taurus; experiment: Inhibition of bovine kidney alpha-L-fucosidase at 1 mM using p-nitrophenyl glycopyranoside preincubated for 5 mins followed by substrate addition measured after 20 mins by visible absorption spectroscopic method relative to control; summary of the method: as §2
[5] = molecular target: T2, Beta-galactosidase (Aspergillus oryzae) (UniProt B7VU80); experiment: Inhibition of Aspergillus oryzae beta-galactosidase at 1 mM using p-nitrophenyl glycopyranoside preincubated for 5 mins followed by substrate addition measured after 20 mins by visible absorption spectroscopic method relative to control; summary of the method: as §2
T2 sequence (whole entry): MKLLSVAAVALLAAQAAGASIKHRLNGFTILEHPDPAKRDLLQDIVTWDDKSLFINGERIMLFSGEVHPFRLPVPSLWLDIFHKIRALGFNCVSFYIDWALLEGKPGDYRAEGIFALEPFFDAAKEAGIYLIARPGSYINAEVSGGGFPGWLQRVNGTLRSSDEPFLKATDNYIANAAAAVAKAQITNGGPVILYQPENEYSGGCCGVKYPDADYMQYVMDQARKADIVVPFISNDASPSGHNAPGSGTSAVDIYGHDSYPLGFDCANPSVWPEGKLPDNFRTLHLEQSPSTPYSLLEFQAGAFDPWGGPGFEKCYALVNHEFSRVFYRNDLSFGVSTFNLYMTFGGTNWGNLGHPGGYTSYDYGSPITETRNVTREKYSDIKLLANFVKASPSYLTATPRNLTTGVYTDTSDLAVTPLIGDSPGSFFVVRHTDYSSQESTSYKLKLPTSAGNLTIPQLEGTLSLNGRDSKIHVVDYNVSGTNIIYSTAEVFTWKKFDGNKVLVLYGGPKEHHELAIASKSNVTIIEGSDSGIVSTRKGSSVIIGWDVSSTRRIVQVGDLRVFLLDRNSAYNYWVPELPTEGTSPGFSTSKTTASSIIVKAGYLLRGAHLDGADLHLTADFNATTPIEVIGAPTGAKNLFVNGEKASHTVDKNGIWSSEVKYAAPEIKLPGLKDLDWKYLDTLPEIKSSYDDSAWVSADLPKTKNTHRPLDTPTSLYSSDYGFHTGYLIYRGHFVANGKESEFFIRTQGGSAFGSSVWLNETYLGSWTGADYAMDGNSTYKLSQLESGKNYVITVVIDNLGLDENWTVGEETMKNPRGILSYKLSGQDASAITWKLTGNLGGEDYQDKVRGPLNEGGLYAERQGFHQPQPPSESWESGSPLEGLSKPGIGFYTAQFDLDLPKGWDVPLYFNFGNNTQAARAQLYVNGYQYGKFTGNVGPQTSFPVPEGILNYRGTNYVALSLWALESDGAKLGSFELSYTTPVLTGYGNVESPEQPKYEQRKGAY

Canavalia ensiformis = experiment: Inhibition of jack bean beta-N-acetylglucosaminidase at 1 mM using p-nitrophenyl glycopyranoside preincubated for 5 mins followed by substrate addition measured after 20 mins by visible absorption spectroscopic method relative to control; summary of the method: as §2
Prunus dulcis = experiment: Inhibition of almond beta-glucosidase at 1 mM using p-nitrophenyl glycopyranoside preincubated for 5 mins followed by substrate addition measured after 20 mins by visible absorption spectroscopic method relative to control; summary of the method: as §2
Oryza sativa = experiment: Inhibition of rice alpha-glucosidase at 1 mM using p-nitrophenyl glycopyranoside preincubated for 5 mins followed by substrate addition measured after 20 mins by visible absorption spectroscopic method relative to control; summary of the method: as §2

Sequence of Alpha-galactosidase (Coffea arabica) (Q42656 16-378 limits assumed): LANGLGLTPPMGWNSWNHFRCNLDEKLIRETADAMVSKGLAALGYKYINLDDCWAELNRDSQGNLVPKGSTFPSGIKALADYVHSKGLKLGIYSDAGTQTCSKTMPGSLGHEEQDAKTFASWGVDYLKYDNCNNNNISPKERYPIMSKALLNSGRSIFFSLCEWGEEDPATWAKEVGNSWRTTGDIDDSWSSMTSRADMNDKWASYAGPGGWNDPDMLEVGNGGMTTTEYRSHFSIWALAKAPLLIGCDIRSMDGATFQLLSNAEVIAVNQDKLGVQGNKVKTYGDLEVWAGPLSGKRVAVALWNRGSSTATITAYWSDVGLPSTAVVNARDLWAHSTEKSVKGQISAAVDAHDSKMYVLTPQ
Sequence of Beta-galactosidase (Escherichia coli) (Q8VNN2 whole entry, looked up): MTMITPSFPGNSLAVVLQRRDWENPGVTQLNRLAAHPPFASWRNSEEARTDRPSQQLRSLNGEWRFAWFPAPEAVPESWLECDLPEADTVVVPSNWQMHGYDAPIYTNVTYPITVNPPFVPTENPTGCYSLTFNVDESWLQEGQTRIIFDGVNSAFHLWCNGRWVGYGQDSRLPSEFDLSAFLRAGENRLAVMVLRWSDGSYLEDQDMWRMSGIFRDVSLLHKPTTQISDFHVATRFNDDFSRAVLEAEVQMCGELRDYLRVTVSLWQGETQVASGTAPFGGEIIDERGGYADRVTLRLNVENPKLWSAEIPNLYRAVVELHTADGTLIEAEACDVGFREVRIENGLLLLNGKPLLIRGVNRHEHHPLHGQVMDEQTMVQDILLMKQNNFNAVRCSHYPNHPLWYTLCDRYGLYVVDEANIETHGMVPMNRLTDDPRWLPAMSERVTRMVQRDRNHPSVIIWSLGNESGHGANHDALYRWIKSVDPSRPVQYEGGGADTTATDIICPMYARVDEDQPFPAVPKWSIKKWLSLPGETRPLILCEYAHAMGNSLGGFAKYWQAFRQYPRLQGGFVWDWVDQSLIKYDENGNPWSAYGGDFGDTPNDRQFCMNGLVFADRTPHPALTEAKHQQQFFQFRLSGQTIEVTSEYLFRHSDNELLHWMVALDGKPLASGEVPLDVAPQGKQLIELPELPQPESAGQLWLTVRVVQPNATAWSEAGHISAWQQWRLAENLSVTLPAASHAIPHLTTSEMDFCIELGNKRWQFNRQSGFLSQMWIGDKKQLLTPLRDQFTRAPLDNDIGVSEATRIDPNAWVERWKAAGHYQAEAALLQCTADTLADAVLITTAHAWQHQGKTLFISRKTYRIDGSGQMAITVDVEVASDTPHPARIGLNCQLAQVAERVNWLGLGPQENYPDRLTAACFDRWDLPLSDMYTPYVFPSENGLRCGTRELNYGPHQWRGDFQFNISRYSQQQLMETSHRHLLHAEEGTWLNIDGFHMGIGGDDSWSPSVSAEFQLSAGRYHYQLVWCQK
Sequence of Alpha-galactosidase (Q42656 whole entry): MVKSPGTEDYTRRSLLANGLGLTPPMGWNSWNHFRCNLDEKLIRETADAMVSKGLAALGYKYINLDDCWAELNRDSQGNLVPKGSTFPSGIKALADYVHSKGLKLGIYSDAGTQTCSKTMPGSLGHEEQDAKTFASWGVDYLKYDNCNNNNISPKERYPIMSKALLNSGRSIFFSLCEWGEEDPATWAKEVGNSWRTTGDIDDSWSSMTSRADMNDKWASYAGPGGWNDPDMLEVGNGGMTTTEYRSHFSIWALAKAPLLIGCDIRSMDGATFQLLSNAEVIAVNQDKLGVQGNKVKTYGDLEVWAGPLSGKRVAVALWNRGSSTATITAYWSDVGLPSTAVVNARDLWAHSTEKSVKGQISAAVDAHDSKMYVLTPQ

IC50 [1]: 11 µM
inhibition (Saccharomyces cerevisiae): inactive
inhibition [2]: 60%
inhibition [3]: inactive
inhibition (Cornu aspersum): inactive
IC50 (Alpha-galactosidase): 107 µM
inhibition [4]: 89%
inhibition (Aspergillus niger): inactive
inhibition (Bos taurus): 49%
inhibition [5]: 78%
inhibition (Canavalia ensiformis): inactive
inhibition (Prunus dulcis): 96%
inhibition (Oryza sativa): inactive
Structure (SMILES): O[C@@H]1[C@H](O)CN[C@@H]1CCn1cc(-c2ccccc2)nn1
